Each structure is given as a SMILES string.

The nature of data set [1]: pKa value was determined. In kind it is physicochemical. Summed up:
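Determined by autotitration with a pH meter and autoburette; mean of two or more independent measurements.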

Data set [2] deals with T1, Muscarinic acetylcholine receptor (Rattus norvegicus) (UniProt P08482+P08483+P08485+P08911+P10980).
Data set [3] deals with T1, Muscarinic acetylcholine receptor (Rattus norvegicus). The source holds these as a separate data set.
Data set [4] shares this target. The data set is described as follows: Apparent binding affinity against rat cortical Muscarinic acetylcholine receptor by the displacement of [3H]N-methylscopolamine. Format: protein assay. Summed up: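 Membranes from cortex of male Sprague-Dawley rats (250–300 g), resuspended in 20 mM HEPES Krebs' buffer pH 7.4. Displacement of 0.1 nM [3H]-N-methylscopolamine; 60 min incubation at 30 °C, ended by filtration. Apparent affinity constant corrected for radioligand occupancy, given in micromolar; geometric mean of at least three independent experiments on separate occasions.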
(Loss of bound radioactivity is the signal in a displacement assay; it reports binding, not function.)

The target is the same in data set [5]. In words: Apparent binding affinity against rat cortical Muscarinic acetylcholine receptor by the displacement of [3H]oxotremorine-M. In kind it is protein assay. The method in brief:
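Rat brain membranes from male Sprague-Dawley rats (250–300 g), resuspended in 20 mM HEPES buffer pH 7.4. Displacement curves use 3.0 nM [3H]oxotremorine-M; incubation 40 min at 30 °C, stopped by filtration through polyethyleneimine-presoaked filters.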

The nature of data set [6]: Ratio of apparent binding affinities of NMS and Oxo-M.

`Cc1noc(C2=CCCN(C)C2)n1`: in data set [1], the pKa – broadly, the pH at which an ionisable group is half protonated – turned out to be 7.16.

The compound `Cc1noc(C2=CC(C)CN(C)C2)n1` (stereo not given) returned a pKa in data set [1] of 7.34. The K app in data set [2] came to 15 µM; in data set [3] it was 0.87 µM.

As to `COC(=O)C1=CCCNC1`, the K app in data set [2] turned out to be 23 µM; in data set [3], 0.012 µM.

For the compound `OCc1noc(C2=CCCNC2)n1`, the results for the K app in data set [2] and in data set [3] were 34 µM and 0.11 µM, respectively.

On to `Cc1noc(C2=CCC(C)NC2)n1` (stereo not given), for which, in data set [1], the pKa is 8.2. Further, the K app came to 16 µM in data set [4] and 0.12 µM in data set [5]. Besides, the Ratio in data set [6] is 130.

Compound `C=Cc1noc(C2=CCCNC2)n1` came in with a pKa in data set [1] of 8.23. In addition, the figures for the K app in data set [2] and in data set [3] were 2.5 µM and 0.035 µM, respectively.

`Cc1noc(C2=CC(C)CNC2)n1` (stereo not given) displayed a pKa in data set [1] of 8.17. The K app was 2.7 µM in data set [2] and 0.037 µM in data set [3].

In the case of `Nc1noc(C2=CCCNC2)n1`, the pKa in data set [1] is 8.25.

On to `CCc1noc(C2=CCCNC2)n1`, for which the figures for the K app in data set [2] and in data set [3] were 4.3 µM and 0.0074 µM, respectively.

For `OCCc1noc(C2=CCCNC2)n1`, the K app in data set [2] stood at 13 µM; in data set [3] it was 0.23 µM.

In data set [1], `Cc1noc(C2=CCC(C)N(C)C2)n1` (stereo not given) registered a pKa of 7.35. The results for the K app in data set [2] and in data set [3] were 2.4 µM and 0.061 µM, respectively.

`Cc1noc(C2=CCCNC2)n1`: the pKa in data set [1] was 8.24. Besides, the results for the K app in data set [2] and in data set [3] were 2.3 µM and 0.0031 µM, respectively.

Consider `CCC1C=C(c2nc(C)no2)CNC1` (stereo not given), for which the K app was determined as 25 µM in data set [2] and 0.97 µM in data set [3].

Take `FCCc1noc(C2=CCCNC2)n1`: the pKa in data set [1] stood at 8.29. Further, the K app stood at 5.7 µM in data set [2] and 0.021 µM in data set [3].

For the compound `CN1CCC=C(c2nc(N(C)C)no2)C1`, the pKa in data set [1] worked out at 7.24. The K app was 2.5 µM in data set [2] and 0.12 µM in data set [3].

With `CN(C)c1noc(C2=CCCNC2)n1`, in data set [1], the pKa was determined as 8.58. In addition, the K app in data set [2] was found to be 3.5 µM; in data set [3], 0.082 µM.

These data come from ChEMBL document CHEMBL1125623, “Tetrahydropyridyloxadiazoles: semirigid muscarinic ligands” (J Med Chem, 1991).
